Results from ChEMBL document CHEMBL1136800 (J Med Chem, 2003).

Legend:
[1] = molecular target: cGMP-specific 3',5'-cyclic phosphodiesterase (Bos taurus, UniProt Q28156); assay: Inhibitory activity against bovine PDE5 (phosphodiesterase-5).
[2] = Increase in intracellular cGMP concentration in atrial natriuretic factor treated rat aortic smooth muscle cells.; type: functional, tissue-based; conditions: Aorta
Outline: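 Primary rat aortic smooth muscle cells grown in DMEM with 10% FCS and used at confluence (3-5 days). Compound in PBS for 30 min at 37 °C, then ANF 0.1 µM for 10 min at 37 °C. Intracellular cGMP extracted with 65% ethanol and measured by scintillation proximity immunoassay, in triplicate wells; DMSO ≤0.1%. EC50 is the concentration giving half the maximal cGMP increase seen at saturating compound.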

[3] = molecular target: cGMP-dependent 3',5'-cyclic phosphodiesterase (Homo sapiens, UniProt O00408); assay: Inhibition of human recombinant PDE2 (phosphodiesterase 2)
Outline: (§1)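 Incubated 30 min at 30 °C under initial-velocity conditions (≤10-15% hydrolysis). Product separated on QAE Sephadex and counted by scintillation; final DMSO 2%.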

[4] = molecular target: Phosphodiesterase 3B (Bos taurus, UniProt E1BN64); assay: Inhibition of bovine aorta PDE3 (phosphodiesterase 3); outline: as §1
[5] = molecular target: Phosphodiesterase 1 (Bos taurus, UniProt Q01061+P14100); assay: Inhibition of bovine aorta PDE1 (phosphodiesterase 1); type: protein assay; outline: as §1
[6] = molecular target: Phosphodiesterase 4 (Homo sapiens, UniProt P27815+Q08499+Q07343+Q08493); assay: Inhibition of human recombinant PDE4 (phosphodiesterase 4); type: protein assay; outline: as §1

Sequence of cGMP-dependent 3',5'-cyclic phosphodiesterase (O00408 whole entry): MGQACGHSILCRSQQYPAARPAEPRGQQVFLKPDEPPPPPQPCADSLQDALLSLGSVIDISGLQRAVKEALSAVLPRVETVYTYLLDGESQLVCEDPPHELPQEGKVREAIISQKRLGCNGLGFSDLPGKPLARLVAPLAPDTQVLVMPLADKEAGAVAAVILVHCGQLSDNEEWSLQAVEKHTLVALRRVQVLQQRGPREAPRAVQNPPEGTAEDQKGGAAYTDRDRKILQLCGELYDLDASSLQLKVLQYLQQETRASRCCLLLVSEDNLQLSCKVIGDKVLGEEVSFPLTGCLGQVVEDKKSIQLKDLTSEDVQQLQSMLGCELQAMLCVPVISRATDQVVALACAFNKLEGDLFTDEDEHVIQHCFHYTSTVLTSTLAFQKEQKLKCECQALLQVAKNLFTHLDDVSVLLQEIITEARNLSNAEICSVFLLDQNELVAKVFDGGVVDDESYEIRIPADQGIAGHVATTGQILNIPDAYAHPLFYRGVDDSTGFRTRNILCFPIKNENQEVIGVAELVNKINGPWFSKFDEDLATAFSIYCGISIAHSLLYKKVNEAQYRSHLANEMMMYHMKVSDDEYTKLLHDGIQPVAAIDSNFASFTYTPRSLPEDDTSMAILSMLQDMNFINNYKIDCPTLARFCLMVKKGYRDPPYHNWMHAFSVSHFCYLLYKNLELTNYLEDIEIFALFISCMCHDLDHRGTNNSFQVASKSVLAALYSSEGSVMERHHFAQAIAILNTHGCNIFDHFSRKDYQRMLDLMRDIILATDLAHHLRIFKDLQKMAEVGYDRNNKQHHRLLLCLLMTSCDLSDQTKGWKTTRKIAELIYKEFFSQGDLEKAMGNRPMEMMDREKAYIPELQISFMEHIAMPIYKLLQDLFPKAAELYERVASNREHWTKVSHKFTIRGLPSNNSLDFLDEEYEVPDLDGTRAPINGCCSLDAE
Sequence of Phosphodiesterase 3B (E1BN64 whole entry): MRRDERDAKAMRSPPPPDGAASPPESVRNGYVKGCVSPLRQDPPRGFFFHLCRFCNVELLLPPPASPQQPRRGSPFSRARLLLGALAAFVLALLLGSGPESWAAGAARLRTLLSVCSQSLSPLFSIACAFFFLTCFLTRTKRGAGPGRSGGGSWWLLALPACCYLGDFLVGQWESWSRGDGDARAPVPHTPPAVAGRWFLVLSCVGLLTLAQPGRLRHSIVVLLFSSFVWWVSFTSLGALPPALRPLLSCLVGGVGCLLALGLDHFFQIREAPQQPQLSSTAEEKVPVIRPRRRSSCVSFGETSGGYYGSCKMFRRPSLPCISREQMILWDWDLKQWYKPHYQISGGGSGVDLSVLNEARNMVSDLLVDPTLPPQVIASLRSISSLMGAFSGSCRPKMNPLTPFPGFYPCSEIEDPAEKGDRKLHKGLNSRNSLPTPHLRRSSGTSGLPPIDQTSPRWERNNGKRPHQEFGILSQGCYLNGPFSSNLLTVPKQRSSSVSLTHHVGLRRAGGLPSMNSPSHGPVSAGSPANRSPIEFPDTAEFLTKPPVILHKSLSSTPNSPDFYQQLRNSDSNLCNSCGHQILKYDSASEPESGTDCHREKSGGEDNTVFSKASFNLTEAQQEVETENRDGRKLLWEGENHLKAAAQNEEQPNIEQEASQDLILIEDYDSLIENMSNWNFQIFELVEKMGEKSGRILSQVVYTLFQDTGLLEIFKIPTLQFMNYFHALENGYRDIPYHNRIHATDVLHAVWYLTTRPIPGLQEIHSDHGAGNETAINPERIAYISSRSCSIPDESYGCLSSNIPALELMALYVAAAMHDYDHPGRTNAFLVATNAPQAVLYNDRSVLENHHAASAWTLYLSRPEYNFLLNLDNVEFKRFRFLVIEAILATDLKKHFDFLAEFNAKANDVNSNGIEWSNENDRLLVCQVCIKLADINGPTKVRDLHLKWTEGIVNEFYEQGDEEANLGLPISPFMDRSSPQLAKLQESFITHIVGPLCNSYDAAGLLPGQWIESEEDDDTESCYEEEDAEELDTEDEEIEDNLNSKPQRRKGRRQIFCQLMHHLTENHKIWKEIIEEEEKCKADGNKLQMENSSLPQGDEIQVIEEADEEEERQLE

| IC50 [1] [nM] | EC50 [2] [nM] | IC50 [3] [nM] | IC50 [4] [nM] | IC50 [5] [nM] | IC50 [6] [nM] | SMILES |
| --- | --- | --- | --- | --- | --- | --- |
| 50 | > 10000 | – | – | – | – | CCCCN1C(=O)[C@H]2Cc3c([nH]c4ccccc34)[C@@H](c3ccc(Cl)cc3)N2C1=O |
| > 10000 | – | – | – | – | – | CCCCN1C(=O)[C@H]2Cc3c(n(C)c4ccccc34)[C@@H](c3ccc(OC)cc3)N2C1=O |
| 4 | 150 | > 10000 | > 10000 | > 10000 | > 10000 | COc1ccc([C@@H]2c3[nH]c4ccccc4c3C[C@@H]3C(=O)N(Cc4ccccc4)C(=O)N23)cc1 |
| 100 | – | – | – | – | – | CCCCN1C(=O)[C@H]2Cc3c([nH]c4ccccc34)[C@@H](c3ccoc3)N2C1=O |
| 30 | – | – | – | – | – | CCCCN1C(=O)[C@H]2Cc3c([nH]c4ccccc34)[C@@H](c3ccsc3)N2C1=O |
| 10 | 1000 | – | – | – | – | COc1ccc([C@@H]2c3[nH]c4ccccc4c3C[C@@H]3C(=O)N(C)C(=O)N23)cc1 |
| 20 | 1500 | – | – | – | – | CCCCN1C(=O)[C@H]2Cc3c([nH]c4ccccc34)[C@H](c3ccc(Cl)cc3)N2C1=O |
| 60 | 5000 | – | – | – | – | CCCCN1C(=O)[C@H]2Cc3c([nH]c4ccccc34)[C@@H](c3ccccc3)N2C1=O |
| 50 | > 10000 | – | – | – | – | CCCCN1C(=O)[C@H]2Cc3c([nH]c4ccccc34)[C@H](c3cccc(Cl)c3)N2C1=O |

Second part, the compound before the results:

| SMILES | IC50 [1] [nM] | EC50 [2] [nM] | IC50 [3] [nM] | IC50 [4] [nM] | IC50 [5] [nM] | IC50 [6] [nM] |
| --- | --- | --- | --- | --- | --- | --- |
| COc1ccc([C@H]2c3[nH]c4ccccc4c3C[C@@H]3C(=O)NC(=O)N23)cc1 | 20 | 3000 | – | – | – | – |
| COc1ccc([C@@H]2c3[nH]c4ccccc4c3C[C@@H]3C(=O)N(C4CCCCC4)C(=O)N23)cc1 | 7 | 300 | > 10000 | > 10000 | > 10000 | > 10000 |
| CCCCN1C(=O)[C@H]2Cc3c([nH]c4ccccc34)[C@@H](c3cccnc3)N2C1=O | 90 | – | – | – | – | – |
| CCN1C(=O)[C@H]2Cc3c([nH]c4ccccc34)[C@@H](c3ccc(OC)cc3)N2C1=O | 10 | 400 | – | – | – | – |
| COc1ccc([C@H]2c3[nH]c4ccccc4c3C[C@@H]3C(=O)N(CCc4ccccn4)C(=O)N23)cc1 | 6 | 1500 | – | – | – | – |
| CCCCN1C(=O)[C@H]2Cc3c([nH]c4ccccc34)[C@H](c3ccc(C#N)cc3)N2C1=O | 300 | – | – | – | – | – |
| COc1ccc([C@H]2c3[nH]c4ccccc4c3C[C@@H]3C(=O)N(CCN(C)C)C(=O)N23)cc1 | 30 | 3500 | – | – | – | – |
| COc1ccc([C@H]2c3[nH]c4ccccc4c3C[C@@H]3C(=O)N(C4CCCCC4)C(=O)N23)cc1 | 3 | 100 | – | – | – | – |
| CCCCN1C(=O)[C@H]2Cc3c([nH]c4ccccc34)[C@@H](c3cccc(Cl)c3)N2C1=O | 50 | 4000 | – | – | – | – |
| CCCCN1C(=O)[C@H]2Cc3c([nH]c4ccccc34)[C@@H](c3ccc(C#N)cc3)N2C1=O | 900 | – | – | – | – | – |
| CCCCN1C(=O)[C@H]2Cc3c([nH]c4ccccc34)[C@@H](c3ccncc3)N2C1=O | 300 | – | – | > 10000 | 2000 | > 10000 |
| CCN1C(=O)[C@H]2Cc3c([nH]c4ccccc34)[C@H](c3ccc(OC)cc3)N2C1=O | 7 | 1500 | – | – | – | – |
| CCCCN1C(=O)[C@H]2Cc3c([nH]c4ccccc34)[C@H](c3ccccc3)N2C1=O | 20 | 2000 | – | – | – | – |
| CCCCN1C(=O)[C@H]2Cc3c([nH]c4ccccc34)[C@H](c3ccc(OC)cc3)N2C1=O | – | 1000 | > 10000 | > 10000 | > 10000 | > 10000 |
| COc1ccc([C@H]2c3[nH]c4ccccc4c3C[C@@H]3C(=O)N(Cc4cccnc4)C(=O)N23)cc1 | 20 | 5500 | – | – | – | – |
| COc1ccc([C@H]2c3[nH]c4ccccc4c3C[C@@H]3C(=O)N(Cc4ccccc4)C(=O)N23)cc1 | 18 | > 10000 | – | – | – | – |
| COc1ccc([C@H]2c3[nH]c4ccccc4c3C[C@@H]3C(=O)N(CCN4CCCC4)C(=O)N23)cc1 | 100 | 10000 | – | – | – | – |
| CCCCN1C(=O)[C@H]2Cc3c([nH]c4ccccc34)[C@@H](c3ccc(OC)cc3)N2C1=O | – | 700 | > 10000 | > 10000 | > 10000 | > 10000 |
| CCOC(=O)c1cc2c(cn1)[nH]c1ccccc12 | 800 | – | – | – | – | – |
| CCCCN1C(=O)[C@H]2Cc3c([nH]c4ccccc34)[C@H](c3ccccc3OC)N2C1=O | 1000 | – | – | – | – | – |
| CCCOc1ccccc1-c1nc2[nH]nnc2c(=O)[nH]1 [ZAPRINAST] | – | – | – | > 10000 | 2600 | – |
